Screens deposited in PubChem BioAssay by several laboratories.
DSG3 Ab inh: inhibitors of pemphigus antibody binding to human desmoglein-3; DSG3-coupled beads, scFv-anti-DSG3-GFP binding, flow cytometry; hits give low values; binding (percent of control), % at 10 µM; actives 0.48% (n = 310,000); AID 588358;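 active means binding more than 3 SD below its plate's average and above zero; inconclusive means below that plate limit but binding exactly zero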;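 further: hits lower antibody fragment binding to DSG3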
HNF4A DNA FP: change in binding of human HNF4 alpha to DNA | AID 1224865 | HNF4a-FITC DNA binding, fluorescence polarization, 1 h | actives 0.3% (n = 360,000) | activity change, % at 10 µM; in the data active means activity change above about 30%, passing the limit was not always enough
SENP1 FRET inh: inhibitors of human SENP1 SUMO protease catalytic domain; actives 0.21% (n = 360,000); AID 624204; recombinant SENP1 catalytic domain, CyPet-SUMO1-YPet FRET cleavage; Q9P0U3; inhibition, % at 10 µM;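 active means inhibition at least 30% at 10 µM, raw YFP signal under a set limit, fluorescence ratio 0.5 to 1.5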;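 further: 0% = enzyme with DMSO and 100% = no enzyme wells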
Target sequence (Q9P0U3 419-644 limits assumed): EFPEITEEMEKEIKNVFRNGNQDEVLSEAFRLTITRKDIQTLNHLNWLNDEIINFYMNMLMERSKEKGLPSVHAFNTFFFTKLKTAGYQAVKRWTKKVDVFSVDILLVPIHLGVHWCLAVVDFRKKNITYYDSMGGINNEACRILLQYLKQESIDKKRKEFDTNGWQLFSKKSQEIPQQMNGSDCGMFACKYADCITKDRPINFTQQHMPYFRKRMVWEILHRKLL
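Material: hSENP1 catalytic domain, recombinant; medium: Tris pH 8 with BME, BSA, NP40 and catalase; compound: single concentration of 10 µM compound, 0.5% DMSO final; technique: FRET read of cyan and yellow fluorescence; timing: 50 min enzyme reaction, room temperature, light-protected; reagent: SFCypet-SUMO1-SFYpet substrate at 25 nM; control set: no-enzyme low, enzyme-DMSO high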
Myeloid diff MLP: promotes myeloid progenitor differentiation | ER-HoxA9 myeloid progenitors, lysozyme-GFP differentiation, flow cytometry | calls only at 10 µM | actives 1% (n = 360,000);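 active means normalized GFP-positive differentiation at or above the plate's own cutoff, the solvent-only control mean plus 3 SD; inconclusive means no clear call, values can overlap the other calls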;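 further: cells exposed to compound for four days before flow analysis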
Cardio protect: protects H9c2 cardiomyocytes from peroxide injury; actives 0.63% (n = 360,000); H2O2 injury protection, ATPLite, 2 h; protection from H2O2 cell death, % at 20 µM;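 active means compounds giving at least 50% protection of heart cells from peroxide-induced death in the single-dose screen, raw or plate-pattern-corrected value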;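 further: 0% = DMSO wells with peroxide and 100% = DMSO wells without peroxide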
Granule exo inh: blocks lytic granule exocytosis; TALL-104 LAMP-1 surface exposure, flow cytometry; cells stimulated with thapsigargin and PMA; inhibition, % at 10 µM; actives 0.66% (n = 360,000); AID 651702;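 active means inhibition above about 55%, limit read from the data; inconclusive means no clear call, values can overlap the other calls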
Myeloid diff CP1: promotes myeloid progenitor differentiation | shares compounds with Myeloid diff MLP | ER-HoxA9 myeloid progenitors, GFP/Mac1 double-positive flow | calls only | actives 2% (n = 2,300);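 active means share of green or green-and-red cells above 9 and 9% in run 1 or 4 and 3% in run 2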
GFP autofluor: compound fluorescence in myeloid differentiation counter-screen | actives 7.4% (n = 2,300) | AID 651707 | fluorescence response, % (concentration not given with the values) | shares compounds with Myeloid diff MLP | ER-HoxA9 myeloid progenitors, no estrogen, GFP autofluorescence flow cytometry; vehicle wells 0%, positive control 100%;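 active means over 5% cells positive for green fluorescent reporter, or over 2% positive for both it and APC stain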;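 further: range taken on the double positive population between DMSO and positive control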
The depositor's hits bear a star; i = inactive; ? = inconclusive; . = not tested or not shown; + = active, no number. An excerpt weighted towards active compounds, which were near 3% of everything screened.

SMILES | DSG3 Ab inh | HNF4A DNA FP | SENP1 FRET inh | Myeloid diff MLP | Cardio protect | Granule exo inh | Myeloid diff CP1 | GFP autofluor
Cn1c(=O)c2cc(S(=O)(=O)NCCC(=O)NCCC3=CCCCC3)ccc2n(C)c1=O | 95 | 6 | -1 | + | 5 | -2 | i | 1
O=C(NCCN1CCc2ccccc2C1)C1CCN(S(=O)(=O)N2CCCCC2)CC1 | 80 | -2 | 8 | i | 12 | 13 | i | 0
CN(CC(=O)Nc1ccccc1Cl)CC(=O)Nc1cccc2ccccc12 | 116 | 0 | 0 | i | 2 | 10 | . | .
CCn1nc(C(=O)OCC(=O)Nc2nc(-c3ccc(OC)cc3)cs2)c2ccccc2c1=O | 91 | 4 | -1 | + | 10 | 29 | i | 0
O=C(Nc1ccc(C(F)(F)F)cc1)c1cc(-c2cccnc2)nc2ccc(Br)cc12 | 90 | 2 | 0 | i | -1 | 0 | . | .
C[C@H](CO)N1C[C@H](C)[C@@H](CN(C)S(=O)(=O)c2ccc(F)cc2)Oc2ccc(NC(=O)C3CCCCC3)cc2C1=O | 105 | 1 | 1 | i | 5 | -3 | i | 0
CCCCC[C@@H](O)c1cc2ccccc2c(=O)o1 | 102 | 4 | 2 | i | -5 | -4 | . | .
O=C(Nc1nc(-c2ccc(S(=O)(=O)N3CCOCC3)cc2)cs1)c1ccccc1 | 93 | -1 | 1 | i | -1 | -1 | . | .
NC(=O)c1ncn([C@@H]2O[C@H](CNCc3cccn3-c3ccncc3)[C@@H](O)[C@H]2O)n1 | 110 | -4 | -1 | i | 4 | 2 | . | .
CC(C)CC(NC(N)=O)C(=O)Nc1ccc(Oc2ccccc2)cc1 (centres undefined) | 102 | -3 | 1 | i | -14 | 4 | i | 0
CCOc1ccc(C(=O)N2CCC(C(=O)c3ccc4c(c3)OCCO4)CC2)cc1 | 108 | 0 | 3 | i | -5 | -5 | i | 0
CCC[C@H]1CC(=O)C=C(c2ccc(OC)cc2)ON1C(=O)OC(C)(C)C | 98 | 1 | -12 | i | -11 | 0 | i | 0
COc1cccc(-c2nnc3n2N=C(c2cc(OC)ccc2OC)CS3)c1 | . | 0 | 3 | + | 10 | 15 | i | 11*
COCCN(C(=O)COC(=O)C(c1ccccc1)c1ccccc1)c1c(N)n(Cc2ccccc2)c(=O)[nH]c1=O | 99 | 1 | 0 | i | 0 | -2 | . | .
Cc1cc(C)cc(NC(=O)C2CCCC2)c1 | 89 | -2 | 0 | + | 4 | -1 | i | 0
COc1ccc(C(=O)NC2CCCCCC2)cc1S(=O)(=O)N1CCCc2ccccc21 | 88 | -2 | 2 | i | -21 | 0 | i | 0
Cc1ccc(S(=O)(=O)N(C(=O)c2ccncc2)c2ccc(OC(=O)c3ccncc3)cc2)c(C)c1 | . | 2 | 0 | i | 32 | 0 | . | .
CN(C)S(=O)(=O)c1cccc(C(=O)NC2CCCc3ccccc32)c1 (centres undefined) | 96 | -12 | -1 | i | 2 | 0 | . | .
Cc1ccc(C)c(S(=O)(=O)N2CCN(Cc3cc4c(cc3O)OCO4)CC2)c1 | 97 | -1 | 2 | i | -2 | -3 | . | .
CCOc1ccc2nc(N3CCC(C(=O)N4CCN(C5CCCCC5)CC4)CC3)sc2c1 | 104 | -2 | 1 | i | -8 | 12 | i | 0
CN(C)S(=O)(=O)c1cccc(NC(=O)CN2C(=O)NC(Cc3c[nH]c4ccccc34)C2=O)c1 (centres undefined) | 97 | -2 | -2 | i | -4 | 0 | . | .
CC(=O)NC1=NN(C(C)=O)C(c2ccco2)S1 (centres undefined) | . | -1 | 3 | i | -7 | 1 | . | .
COc1cccc(NC(=O)CN2C(=O)NC(Cc3c[nH]c4ccccc34)C2=O)c1 (centres undefined) | 133 | -4 | 1 | i | 0 | -3 | . | .
O=S(=O)(N/N=C\C=C\c1ccccc1)c1ccc(Cl)cc1 | 103 | 2 | 1 | i | 1 | 4 | i | 0
